Screens (PubChem)
Shown are actives, neighbours in structure and some others; about 4.9% of the full set was active somewhere.
STAT1 act-1: STAT1 signaling activators, primary screen, cell-based, HTS, luciferase reporter; NIH 3T3 STAT1-luciferase reporter, IFN-gamma, luminescence; 100% = IFN-gamma alone, no compound; activation (% of control), % at 5.5 µM; hit rate 2.6% among 200,000;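 active = activation above the screen-wide mean activation plus 3 SD, cut at about 130% in these data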
STAT1 blocker: STAT1 signaling inhibitors, primary screen, cell-based, HTS, luciferase reporter. inhibition, % at 5.5 µM. NIH 3T3 STAT1-luciferase reporter, IFN-gamma, luminescence. AID 920, 2007. hit rate 0.35% among 200,000;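 active = inhibition above a set limit, the mean inhibition across all tested compounds plus 3 SD, cut at about 34% in these data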
APP 5'UTR act: activators of APP 5'UTR luciferase reporter, primary screen, SH-SY5Y cells; hit rate 1% among 190,000; activation, % at 2 µM; SH-SY5Y APP 5'UTR luciferase reporter, luminescence; zero percent = DMSO vehicle wells;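 active = activation above a set limit, based on mean plus 3 SD of controls, cut at about 140% in these data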
STAT3 act-1: IL-6 driven STAT3 reporter potentiators, primary screen, U3A cells, luciferase, luminescence, MLSCN library. IL-6 STAT3-luciferase reporter; 100% = signal with IL-6 EC80 alone. activation (% of control), % at 5.6 µM. hit rate 0.91% among 190,000;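 active = activation above the screen-wide mean of compound activation plus 3 SD, cut at about 130% in these data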
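Material: STAT1-lacking human U3A cells, STAT3 luciferase reporter | Benchmarks: IL-6-only wells as 100% reference | Probe or stimulus: IL-6 (33 ng/mL) | Timing: Compound 1 h, then IL-6 6 h at 37 °C | Detection: Luminescence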
NF-kB neuron act: activators of NF-kB expression in neurons, primary screen, cell-based, HTS | human neuronal cells, NF-kB reporter expression; stronger effect = higher value | fold change at 12.5 µM | hit rate 1.6% among 190,000; in the data active = fold change above about 3.3
STAT3 inh: IL-6 driven STAT3 reporter inhibitors, primary screen, U3A cells, luciferase, luminescence, MLSCN library; IL-6 STAT3-luciferase reporter; host cell line lacks STAT1; inhibition, % at 5.5 µM; hit rate 0.89% among 190,000; AID 862, 2007;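 active = inhibition above the mean inhibition across all screened compounds plus 3 SD, cut at about 44% in these data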
STAT3 act-2: STAT3 reporter potentiators, retest of hits, confirmation, U3A cells, luciferase, luminescence; shares compounds with STAT3 act-1; IL-6 potentiation; U3A cells lack STAT1; 100 means same as IL-6 alone; potentiation (% of control), % at 5.7 µM; hit rate 64% among 1,200; AID 1267, 2008;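 active = percent activation of the STAT3 luciferase reporter above a set limit taken from the earlier primary screen, cut at about 130% in these data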
NFkB act 2: NF-kB reporter activators in human cells, counter-screen for STAT3 activator project; activation (% of control), % at 5.7 µM; NF-kappaB reporter activation; hit rate 11% among 1,200; shares compounds with STAT3 act-1; in the data active = activation above about 120%;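 also: reporter induced by TNF-alpha stimulation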
STAT1 act-2: STAT1 reporter activators, IFN-gamma induced, counter-screen for STAT3 activator project, cell-based, NIH 3T3, luciferase luminescence | shares compounds with STAT3 act-1 | NIH 3T3 STAT1-luciferase reporter | activation (% of control), % at 5.7 µM | hit rate 13% among 1,200;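 active = activation above the solvent-only control well mean plus 3 SD, set per screening run, cut at about 120% in these data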
Large screens that a line does not name were inactive (follow-up assays come after a bar, where shown).

COc1cc(OC)c(NC(=O)c2ccccc2F)cc1Cl	STAT3 act-1 138 | STAT3 act-2 inactive | NFkB act 2 inactive | STAT1 act-2 inactive
O=C(Nc1ccc(N2CCOCC2)c(Cl)c1)c1ccc(Cl)cc1	none
COc1ccc(/C=C(\C#N)C(=O)NCC2CCCO2)cc1OC (centres undefined)	none
C=CCn1c(SCC#N)nc2ccccc2c1=O	STAT3 act-1 136.2 | STAT3 act-2 inactive | NFkB act 2 inactive | STAT1 act-2 inactive
Cc1ccc2nc(-c3ccc(NC(=S)NC(=O)C(C)C)cc3)sc2c1	none
COc1ccc(C(=O)N/N=C(\c2ccccc2)c2ccccn2)cc1	none
COc1ccc(-c2nnc(N(C)C(=O)C3CCCO3)s2)cc1 (centres undefined)	none
O=C1N(c2ccccc2)C[C@@H]2C[C@@H](c3cc4ccccc4o3)N3CCC[C@@]123	STAT3 act-1 141 | STAT3 act-2 156 | NFkB act 2 inactive | STAT1 act-2 inactive
Cc1oc(CC(C)C)cc1C(=O)NCCCC(=O)O	none
Cc1ccc(C)c(NC(=S)Nc2cccc3cnccc23)c1	none
CCOc1ccc(C2=NNC(c3cccs3)=Nc3ccc(OCC)cc32)cc1	none
CSc1nc2ccc(S(=O)(=O)N3CCCCC3)cc2s1	none
Cc1c(Cl)ccc2c1NC(=O)[C@]21[C@@H]2C(=O)N(Cc3ccccc3)C(=O)[C@@H]2[C@@H]2CCCN21	STAT3 act-1 141 | STAT3 act-2 inactive | NFkB act 2 inactive | STAT1 act-2 inactive
Cc1ccc(NC(=O)c2c(Cl)n(C)c3ccccc23)cc1	STAT3 act-1 170 | STAT3 act-2 190 | NFkB act 2 123 | STAT1 act-2 132
CCC(Sc1nnnn1-c1ccccc1)C(=O)Nc1nc2ccccc2s1 (centres undefined)	STAT3 act-1 157 | STAT3 act-2 155 | NFkB act 2 inactive | STAT1 act-2 inactive
COc1ccc(-n2nnnc2S(=O)(=O)Cc2ccc(C(=O)O)cc2)cc1	none
CCN(CC)CCCC(C)NC(=O)c1ccc(C(F)(F)F)cc1 (centres undefined)	none
CCc1nnc(NC(=O)CSc2nnc(-c3cccnc3)n2C)s1	none
CCCc1nnc(N2C(=O)c3cccc4cccc(c34)C2=O)s1	STAT3 act-1 159.9 | STAT3 act-2 145.7 | NFkB act 2 inactive | STAT1 act-2 inactive
COc1ccccc1OCCNc1cc(N2CCCCC2)ccc1[N+](=O)[O-]	none
Cc1ccc(S(=O)(=O)NC(=O)CSc2nc3ccccc3s2)cc1	STAT3 act-1 141 | STAT3 act-2 inactive | NFkB act 2 inactive | STAT1 act-2 inactive
CCCC1=Nc2cc(C(=O)NCCCOCC)ccc2Sc2ccccc21	STAT3 act-1 137 | STAT3 act-2 inactive | NFkB act 2 156 | STAT1 act-2 inactive
c1ccc2c(-c3nc4ncccc4o3)cccc2c1	STAT3 act-1 141 | STAT3 act-2 inactive | NFkB act 2 inactive | STAT1 act-2 inactive
Cc1ccc(C)c(S(=O)(=O)Nc2cc(SCC(=O)O)c(O)c3ccccc23)c1	STAT3 act-1 143.0 | STAT3 act-2 145.6 | NFkB act 2 inactive | STAT1 act-2 inactive
